Compound activity from PubChem BioAssay.
The full list was thinned out, with hits kept by preference.
CHOP UPR activ: activators of apoptotic arm of unfolded protein response (CHOP). CHO-CHOP luciferase reporter, UPR activation, luminescence; percent of tunicamycin response over DMSO baseline. activation, % at 10 µM. 0.34% of 330,000 active. AID 449763;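 active = at 10 µM dose, activation of 40% or more, normalized to positive control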;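 note: 100% = tunicamycin at 10 µg/mL and 0% = DMSO alone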
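Material: CHO-CHOP cells, stable luciferase reporter of PERK-eIF2a-CHOP signalling; quantity: 500 reporter cells seeded per well; buffer or medium: F12 medium containing 10% fetal bovine serum; compound: one dose, 10 µM in 0.5% DMSO; incubation: 6 h compound treatment, 37 °C; measured by: Steady-Glo luciferase luminescence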
XBP1 UPR activ: adaptive UPR (XBP1) activation. CHO-XBP1 luciferase reporter, IRE1-XBP1 UPR activation, luminescence; percent of tunicamycin response, DMSO as zero. activation, % at 20 µM. 0.33% of 330,000 active. AID 463104;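 active = versus positive control, 20 µM dose yields 30% or more activation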;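 note: 100% = tunicamycin at 10 µg/mL and 0% = DMSO only wells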
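Assay system: IRE1-XBP1 luciferase reporter CHO line. Input: 1000 cells/well. Buffer or medium: F12 with 10% serum. Doses: 20 µM, 1% DMSO. Times: overnight seeding at 37 °C, 6 h compound treatment at 37 °C. Technique: Steady-Glo luciferase glow luminescence, 10 min after reagent addition.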
Bfl-1 A1 inh: inhibitors of the anti-apoptotic protein A1, read as caspase activation; MEF A1-2A-BIM cells, Caspase-Glo 3/7 luminescence, 3 h; percent of clofoctol response, vehicle zero; caspase activation, % (test concentration not listed); 0.066% of 330,000 active; AID 2462;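 active = over half of replicate activation scores above 10%, or exactly half above 10 with the replicate mean above 10; inconclusive = replicate mean below 10 yet half the replicates above 10; inactive = over half of replicates below 10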
CHOP inhibitor: blocks CHOP induction under ER stress; AID 2732; inhibition, % at 10 µM; 3.8% of 220,000 active; CHO-K1 CHOP-promoter luciferase, tunicamycin-induced, 15-18 h;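 active = compounds that reduced the stress-induced luciferase reporter signal by more than about 70% of percent inhibition, limit read from the data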;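 note: 0% = tunicamycin plus vehicle and 100% = wells without tunicamycin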
* hit, by the source's call; ? = inconclusive; · = no result shown.

SMILES	CHOP UPR activ	XBP1 UPR activ	Bfl-1 A1 inh	CHOP inhibitor
O=C(CCC(=O)OCCCC(F)(F)C(F)(F)F)Nc1ccc(Cl)cc1Cl	-3.9	-3.1	0.2	80.1*
CN(C)c1nc(Nc2ccc(Cl)cc2)nc(OCC#N)n1	-1.1	2.1	0.7	72.6*
CCSC1=N/C(=C\c2ccc3c(c2)OCO3)C(=O)S1	2.1	0.6	0.1	73.6*
Cc1occc(=O)c1OC(=O)Nc1ccc(Cl)c(Cl)c1	·	·	0.4	96.1*
Nc1nc(Cl)cc(N2CCC(c3cc(-c4ccc(Cl)cc4)n[nH]3)CC2)n1	11.0	3.8	-0.3	60.6
Cc1ccc(S(=O)(=O)N(C(=O)c2ccncc2)c2ccc(OC(=O)c3ccncc3)c3ccccc23)cc1	13.8	-2.3	0.3	-26.6
Cc1ccc(NC(=O)CN(C)C(=O)Cc2ccc(Cl)cc2Cl)cc1	0.6	13.2	0.6	·
COc1ccc2c(c1)C(=NO)c1cc(OC)ccc1-2	0.1	1.4	0.2	72.1*
Cc1cc(C)n(S(=O)(=O)c2ccccc2[N+](=O)[O-])n1	-0.4	-2.4	0.4	·
CCCCCCCCn1cnc2c(N)c(C)c(C)cc21	7.0	2.2	1.0	81.0*
O=C(NC1CC1)c1cccc(NC(=O)c2cc(S(=O)(=O)N3CCOCC3)ccc2Cl)c1	-0.6	-2.1	·	·
COc1ccc(-c2cc(C(F)(F)F)nc(N)n2)cc1	3.6	3.8	0.1	8.1
Cc1[nH]n(-c2ccccc2)c(=S)c1C=Nc1ccc([N+](=O)[O-])cc1	·	·	-0.4	80.4*
O=C(Cc1ccccc1)NC(=S)Nc1cc(C(F)(F)F)ccc1Cl	-0.7	-2.3	0.9	94.8*
CCOC(=O)[C@@H]1[C@H]2COc3ccc(Br)cc3[C@H]2N2C(=O)N(c3ccc(F)cc3)C(=O)[C@@]12C	-0.9	0.1	0.8	·
CCCCNC(=O)C(=O)N/N=C/c1cccc(Br)c1	0.4	2.1	-0.1	70.6*
COc1ccc(S(=O)(=O)N2CCN(C(=O)c3ccc(=O)[nH]n3)CC2)cc1OC	1.6	-2.8	·	·
O/N=C/c1ccccc1OCc1ccc(Cl)cc1	5.9	2.0	0.2	76.5*
CN(C)S(=O)(=O)c1ccc(NC(=O)CN2C(=O)NC3(CCCC3)C2=O)cc1	3.2	-6.8	0.3	·
COc1ccc(Cn2c(O)c(C=Nc3ccc(C)cc3)c3ccccc3c2=O)cc1	1.7	-0.8	-0.2	52.4
O=S(=O)(NCc1ccccc1)c1ccc(S(=O)(=O)N2CCCCC2)cc1	1.4	-1.0	0.6	72.0*
Cc1cc(/C=N/Nc2nc(N)ncc2[N+](=O)[O-])c(C)n1-c1ccccc1F	-10.4	-7.8	-15.4	80.0*
COc1ccccc1NC(=O)COC(=O)CCn1c(C)csc1=O	-0.2	-0.9	0.3	·
COC(=O)CSc1nnc(-c2ccccc2OC)o1	-0.1	-1.5	-0.3	12.7
O=C(NCC1(c2ccccc2)CCCC1)c1ccc(Br)cc1	1.4	-1.0	-0.4	74.4*
SMILES	CHOP UPR activ	XBP1 UPR activ	Bfl-1 A1 inh	CHOP inhibitor
Oc1cccc(Nc2nc(O)c(/C=C3\C=Nc4ccccc43)s2)c1	0.6	2.5	-0.9	41.5
N#Cc1ccccc1OCC(=O)Nc1ccc(S(=O)(=O)N2CCOCC2)cc1	1.0	-0.7	1.6	·
COc1ccc(OC)c(-c2cc(C3CCN(c4ncccc4[N+](=O)[O-])CC3)[nH]n2)c1	1.3	0.4	1.2	41.7
COC(=O)N/N=C/c1cn(Cc2ccc(Cl)cc2Cl)c2ccccc12	-0.4	-0.9	-0.2	80.5*
CN(C)c1ccc(/C=C/c2ccc3ccccc3n2)cc1	·	·	-8.9	77.8*
Cc1cc(NC(=O)C(C)Oc2ccc(Cl)cc2Cl)no1 (stereo not drawn)	3.1	2.0	-0.6	·
Cn1c(SCC(=O)NCC2CCCO2)nc2c(c1=O)SCC2 (stereo not drawn)	0.9	-2.3	0.8	·
Cc1ccc(-c2nc(CSCC(=O)N3CCN(c4ccccn4)CC3)c(C)o2)cc1	-1.9	4.7	0.6	78.4*
Cn1c2ccccc2n2c(=O)c(Cl)c(-c3ccccc3)c(C#N)c12	3.4	14.7	-0.6	72.9*
Cc1cccc(/C=N/n2c(C3CCCCC3)n[nH]c2=S)c1	1.9	3.7	1.0	·
